pIC50: −log10 of the molar value.
Key:
[1] = Inhibitory activity against hemolysis of antibody-sensitized sheep erythrocytes using human serum as complementary source in multiple assay; format: functional
Outline: (§1)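 Antibody-sensitized sheep erythrocytes were exposed to compounds and to human serum in 0.1 M HEPES, 0.15 N NaCl, pH 7.4. Serum dilution was pre-set to lyse 80–90% of cells. Incubation 60 min at 37 °C, then centrifugation and supernatant A410 for hemoglobin release. Triplicate controls without serum were subtracted. Inhibition is relative to the no-compound sample.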

[2] = Inhibitory activity against C5a production by activated human serum complement; format: functional
Outline: (§2)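 Human serum aliquots (400 μL) equilibrated at 37 °C with varying compound concentrations in 0.1 M Hepes, 0.15 N NaCl, pH 7.4. Complement activated with heat-aggregated IgG at 14 mg/mL, 10 min at 37 °C. C3a[desArg] and C5a[desArg] were measured by radioimmunoassay. Triplicates were averaged. Fractional inhibition is relative to the no-compound sample and the background without aggregated IgG.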

[3] = Inhibitory activity against hemolysis (complement-mediated erythrocyte lysis) of antibody-sensitized sheep erythrocytes using human serum as complementary source; format: functional; outline: as §1
T-cell = assay: Inhibitory activity against lectin-stimulated T cell proliferation; format: functional, cell-based
Homo sapiens [4] = species: Homo sapiens; assay: Inhibitory activity against mitogen-stimulated PBL proliferation; format: functional
[5] = (§3) Compound was tested to inhibit the production of C5a relative to C3a; format: functional, Homo sapiens; outline: as §2
Homo sapiens [6] = species: Homo sapiens; assay: Inhibitory activity against mitogen-stimulated PBL proliferation; Range 1.7-2.8 mM; format: functional
[7] = as §3; format: functional, Homo sapiens; outline: as §2; remark: listed apart in the source

Row | pIC50 [2] | pIC50 [5] | pIC50 [7] | Compound | pIC50 [1] | pIC50 ([3]; read-out: IC50) | inhibition (T-cell) | pIC50 (Homo sapiens [4]) | pIC50 (Homo sapiens [6]) | IC50 [3]
1 | 2.52 |  |  | C[C@@H]1CCC2C(C)(C)[C@H](O)[C@H](O)C[C@]2(C)[C@@]12Cc1c(O)cc(C(=O)O)c(C=O)c1O2 (stereo not given in full) | 3.24 | 3.52 | Inhibit | 3.30 |  | 
2 |  | 2.22 | 2.10 | COc1ccc(C(=O)O)c2c1CC(C)(C1CC=C(C)CC1)O2 (stereo not given) |  |  |  |  | > 2.55 | 
3 |  |  |  | CC1=CCC(C2(C)Cc3c(O)ccc(C(=O)O)c3O2)CC1 (stereo not given) |  |  |  |  | > 2.55 | Less Effective

From ChEMBL document CHEMBL1128306, “Design, synthesis, and evaluation of A/C/D-ring analogs of the fungal metabolite K-76 as potential complement inhibitors” (J Med Chem, 1995)
